In assay [1] the test system is Candida albicans. Description: In vitro minimum inhibitory concentration which is the lowest concentration at which no signs of fungal growth were detected against Candida albicans 124. In kind it is functional. In short, it runs like this:
(§1)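 Yeast tube dilution in malt extract broth (pH 4.8), with compounds in DMSO serially diluted in the medium. Inoculum was blastospores from about 30-h shaken cultures in yeast nitrogen base at 37 °C. Growth was read after 48 h at 30 °C. MIC was the lowest concentration without macroscopically visible growth.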

The subject of assay [2] is Scopulariopsis brevicaulis. Kind of assay: In vitro minimum inhibitory concentration at which no signs of fungal growth were detected against laboratory adapted strains of Scopulariopsis brevicaulis. Format: functional. Put shortly:
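Inoculum of this mould harvested from 21-day-old Kimming agar cultures grown at 30 °C. Compounds dissolved in DMSO and serially diluted in broth in glass tubes. Incubated at 30 °C and read after 72 h. MIC is the lowest concentration with no macroscopically detectable growth.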

Assay [3] has as its system Nakaseomyces glabratus. Description: In vitro minimum inhibitory concentration at which no signs of fungal growth were detected against laboratory adapted strains of Torulopsis glabrata. Format: functional. In short, it runs like this:
(§2)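 Yeast blastospores taken from shaken cultures about 30 h old, grown at 37 °C in yeast nitrogen base. Tube dilution used malt extract broth (pH 4.8); compounds were dissolved in DMSO and serially diluted in medium. Incubated at 30 °C and read after 48 h. MIC is the lowest concentration with no macroscopic growth.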

Assay [4] relates to Aspergillus fumigatus. Description: In vitro minimum inhibitory concentration which is the lowest concentration at which no signs of fungal growth were detected against Aspergillus fumigatus.
Assay [5] relates to Candida albicans. Kind of assay: In vitro minimum inhibitory concentration at which no signs of fungal growth were detected against laboratory adapted strains of Candida albicans. In kind it is functional. Put shortly:
as §2

Assay [6] deals with Arthrodermataceae. Description: In vitro minimum inhibitory concentration at which no signs of fungal growth were detected against laboratory adapted strains of dermatophytes. In kind it is functional. Put shortly:
(§3)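 Sabouraud's dextrose broth (pH 6.5) in glass tubes; compounds dissolved in DMSO and serially diluted with medium. Incubated at 30 °C and read after 7 days. MIC is the lowest concentration with no macroscopically visible fungal growth.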

Assay [7] relates to Aspergillus fumigatus. Kind of assay: In vitro minimum inhibitory concentration at which no signs of fungal growth were detected against laboratory adapted strains of Aspergillus fumigatus. In kind it is functional. Put shortly: (§4)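 Inoculum of filamentous fungi harvested from 21-day-old Kimming agar cultures grown at 30 °C. Broth dilution in glass tubes with Sabouraud's dextrose broth (pH 6.5); compounds dissolved in DMSO and serially diluted in medium. Incubation at 30 °C, read after 72 h. MIC taken as the lowest concentration with no macroscopically visible growth.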

The subject of assay [8] is Microsporum canis. Description: In vitro minimum inhibitory concentration which is the lowest concentration at which no signs of fungal growth were detected against Microsporum canis. In kind it is functional. Put shortly: (§5)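 Dermatophytes were tested in glass tubes of Sabouraud's dextrose broth (pH 6.5) against DMSO-dissolved compounds serially diluted in the medium. Inoculum was taken by spatula from 21-day Kimming agar cultures grown at 30 °C. Incubation was 7 days at 30 °C. MIC was the lowest concentration showing no macroscopic fungal growth.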

Assay [9] has as its system Aspergillus niger. Kind of assay: In vitro minimum inhibitory concentration at which no signs of fungal growth were detected against laboratory adapted strains of Aspergillus niger. Format: functional. In short, it runs like this: as §4
The subject of assay [10] is Sporothrix schenckii. Description: In vitro minimum inhibitory concentration which is the lowest concentration at which no signs of fungal growth were detected against Sporothrix schenckii.
For assay [11], the system named is Candida parapsilosis. Description: In vitro minimum inhibitory concentration which is the lowest concentration at which no signs of fungal growth were detected against Candida parapsilosis 39. Format: functional. Conditions: Lodderomyces parapsilosis. Put shortly:
as §1

Assay [12] concerns Candida parapsilosis. Description: In vitro minimum inhibitory concentration at which no signs of fungal growth were detected against laboratory adapted strains of Candida parapsilosis. Conditions: Lodderomyces parapsilosis. Format: functional. In short, it runs like this:
as §2

Assay [13] deals with Arthrodermataceae. Description: In vitro minimum inhibitory concentration at which no signs of fungal growth were detected against clinically isolated strains of dermatophytes. Format: functional. In short, it runs like this:
as §5

The subject of assay [14] is Candida albicans. Kind of assay: In vitro minimum inhibitory concentration at which no signs of fungal growth were detected against clinically isolated strains of Candida albicans. In kind it is functional. Put shortly: as §1
The subject of assay [15] is Trichophyton benhamiae. Description: In vitro minimum inhibitory concentration which is the lowest concentration at which no signs of fungal growth were detected against Trichophyton mentagrophytes. Format: functional, Arthroderma benhamiae. In short, it runs like this:
as §5

The test system of assay [16] is Sporothrix schenckii. Description: In vitro minimum inhibitory concentration at which no signs of fungal growth were detected against laboratory adapted strains of Sporothrix schenck ii. In kind it is functional. Put shortly:
as §3

The term MIC denotes the lowest concentration found to suppress growth.

In brackets after ≈: the same amount, converted by molar mass.

With `CN(C/C=C/C#CC(C)(C)C)Cc1cccc2ccccc12` [TERBINAFINE], the minimum inhibitory concentration (MIC) in [1] is 25 µg/mL (≈ 85.8 µM); in assay [2], 0.8 µg/mL (≈ 2.75 µM); in [3] it was over 100 µg/mL; in assay [4] it was 0.4 µg/mL (≈ 1.37 µM); in [5] it was 50 µg/mL (≈ 172 µM); in assay [6], 0.006 µg/mL (≈ 0.0206 µM). The MIC in [7] was 1.56 µg/mL (≈ 5.35 µM); in assay [8] it was 0.006 µg/mL (≈ 0.0206 µM); in [9], 0.02 µg/mL (≈ 0.0686 µM); in assay [10], 0.8 µg/mL (≈ 2.75 µM); in assay [11] it was 0.8 µg/mL (≈ 2.75 µM); in assay [12] it was 0.8 µg/mL (≈ 2.75 µM). In addition, the MIC in [13] amounted to 0.01 µg/mL (≈ 0.0343 µM); in assay [14], 100 µg/mL (≈ 343 µM); in [15], 0.003 µg/mL (≈ 0.0103 µM); in assay [16], 0.4 µg/mL (≈ 1.37 µM).

Values taken from ChEMBL document CHEMBL1125755, “Synthesis and structure-activity relationships of benzo[b]thienylallylamine antimycotics” (1991).
